# Assay results pooled from the literature.
# Protocols differ between the studies behind these lines.
# Target: STE20-like serine/threonine-protein kinase (SLK, Homo sapiens, UniProt Q9H2G2)
Compound,assay,setting,quantity,value
N#CC1(c2ccccn2)CCN(Cc2cc(C(=O)O)c(=O)n3ccccc23)CC1,"cell-free assay, competition with immobilised ligand",1 µM,remaining binding,99%
O=c1[nH]c2ccccc2n1C1CCN(Cc2ccc(-c3[nH]c4cc5ncnc5cc4nc3-c3ccccc3)cc2)CC1,cell-free assay,0.5 µM,remaining signal,97.7%
COc1ncccc1-c1cnn2ccc(N3CCN(C(=O)OC(C)C)CC3)nc12,"binding, competition with immobilised ligand",1 µM,remaining binding,100%
Cn1cc(-c2cccc(N3CCc4c(sc5c4CC(C)(C)C5)C3=O)c2CO)cc(Nc2ccncn2)c1=O,"enzyme activity, inhibitor",1 µM,inhibition,4%
COc1cc(Nc2ncc(F)c(Nc3ccc4c(n3)NC(=O)C(C)(C)O4)n2)cc(OC)c1OC,binding,10 µM,inhibition,100%
Cn1cncc1[C@@](O)(COc1ccc(C#N)cc1-c1ccc(OC(F)(F)F)cc1)c1ccc(C#N)cc1,"cell-free assay, competition with immobilised ligand",1 µM,remaining binding,100%
Cc1nn(C)cc1-c1nc2c(N3CCN(Cc4ccc(Cl)cc4)CC3)c(Cl)cnc2[nH]1,"binding, competition with immobilised ligand",1 µM,remaining binding,100%
Nc1ncc(-c2nc(N3CCOCC3)nc(N3CCOCC3)n2)c(C(F)F)n1,"binding, competition with immobilised ligand",10 µM,remaining binding,24%
CC(C)(C)c1cc(C=C(C#N)C#N)cc(Br)c1O,"enzyme activity, inhibitor",0.5 µM,remaining activity,94.7%
Cn1cc(-c2cc(F)cc(N3CCn4c(cc5c4CCCC5)C3=O)c2CO)cc(Nc2ccc(N3CCN(C4COC4)CC3)cn2)c1=O,"enzyme activity, inhibitor",0.1 µM,inhibition,4%
